From ChEMBL document CHEMBL4043125, “Design, synthesis, and pharmacological evaluation of a novel series of hormone sensitive lipase inhibitor” (Bioorg Med Chem, 2017) come the findings set out here.

The structures appear in SMILES notation. In brackets after ≈: the same amount, converted by molar mass. Activity calls are given as the source filed them. The calls are words filed in the database; no cut-off is given here.

Data set [1] has as its target T1, Hormone-sensitive lipase (Rattus norvegicus, UniProt P15304).
T1 sequence (P15304 whole entry): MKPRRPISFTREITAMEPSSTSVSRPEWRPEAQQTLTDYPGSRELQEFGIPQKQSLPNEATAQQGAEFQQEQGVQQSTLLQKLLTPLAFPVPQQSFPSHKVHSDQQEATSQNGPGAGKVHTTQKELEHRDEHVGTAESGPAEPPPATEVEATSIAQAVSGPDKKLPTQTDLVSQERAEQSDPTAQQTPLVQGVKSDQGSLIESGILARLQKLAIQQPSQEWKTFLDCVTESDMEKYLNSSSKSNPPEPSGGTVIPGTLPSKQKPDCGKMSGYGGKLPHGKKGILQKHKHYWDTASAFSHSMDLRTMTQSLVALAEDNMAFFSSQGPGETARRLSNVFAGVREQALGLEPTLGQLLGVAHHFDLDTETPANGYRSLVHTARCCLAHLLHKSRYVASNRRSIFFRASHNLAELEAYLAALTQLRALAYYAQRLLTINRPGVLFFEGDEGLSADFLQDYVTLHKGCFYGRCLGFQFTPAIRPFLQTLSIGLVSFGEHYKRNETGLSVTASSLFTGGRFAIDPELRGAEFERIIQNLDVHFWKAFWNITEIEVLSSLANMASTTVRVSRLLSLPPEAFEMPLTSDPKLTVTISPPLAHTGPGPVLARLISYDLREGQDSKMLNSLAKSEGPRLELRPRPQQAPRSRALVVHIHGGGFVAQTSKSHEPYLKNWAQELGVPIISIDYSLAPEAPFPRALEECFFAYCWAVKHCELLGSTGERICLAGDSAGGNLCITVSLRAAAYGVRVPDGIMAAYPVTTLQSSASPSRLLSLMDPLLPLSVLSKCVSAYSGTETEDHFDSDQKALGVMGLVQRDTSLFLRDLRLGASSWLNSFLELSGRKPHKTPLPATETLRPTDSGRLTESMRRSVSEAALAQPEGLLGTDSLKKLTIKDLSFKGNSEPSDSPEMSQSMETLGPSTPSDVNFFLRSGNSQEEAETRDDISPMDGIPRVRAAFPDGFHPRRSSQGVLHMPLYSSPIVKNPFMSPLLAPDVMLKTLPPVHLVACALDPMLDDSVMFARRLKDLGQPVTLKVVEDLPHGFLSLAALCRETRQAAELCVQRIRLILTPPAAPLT
Description: Inhibition of HSL in rat adipocytes assessed as reduction in lipolysis by measuring glycerol concentration incubated for 30 mins by spectrophotometric analysis. The class given is cell-based. A digest of the protocol:
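Rat subcutaneous white adipocytes, differentiated 7 days, washed in lipolysis buffer (pH 7.0, with glucose, HEPES, adenosine, 1% BSA). Compound dilutions in DMSO added, 30 min at 37°C, 5% CO2. Supernatant glycerol measured with a free glycerol kit at 540 nm. Triplicate; IC50 from nonlinear curve fitting.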

Data set [2] concerns the target Acetylcholinesterase (Homo sapiens) (UniProt P22303). The data set can be described thus: Inhibition of AChE (unknown origin) at 10 uM using acetylthiocholine iodide as substrate preincubated for 10 mins followed by substrate addition measured after 15 mins by spectrophotometric analysis relative to control. In outline:
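Enzyme (100 U/mL) preincubated with inhibitor 10 min at room temperature, then mixed with 0.1 M potassium phosphate-HCl pH 8.0, acetylthiocholin iodide (final 500 μM) and DTNB; incubated 15 min at 37°C with shaking. Absorbance at 405 nm read at 0 and 15 min. Tested at 1, 10 and 100 μM.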

The target in data set [3] is Cholinesterase (Homo sapiens) (UniProt P06276). Description: Inhibition of BuChE (unknown origin) at 10 uM using S-butyrylthiocholin iodide as substrate preincubated for 10 mins followed by substrate addition measured after 15 mins by spectrophotometric analysis relative to control. In outline:
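Enzyme (100 U/mL) preincubated with inhibitor 10 min at room temperature, then mixed with 0.1 M potassium phosphate-HCl pH 8.0, S-butyrylthiocholin iodide (final 1000 μM) and DTNB; incubated 15 min at 37°C with shaking. Absorbance at 405 nm read at 0 and 15 min. Tested at 1, 10 and 100 μM.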

In data set [4] the target is T2, Hormone-sensitive lipase (Homo sapiens, UniProt Q05469).
T2 sequence (Q05469 whole entry): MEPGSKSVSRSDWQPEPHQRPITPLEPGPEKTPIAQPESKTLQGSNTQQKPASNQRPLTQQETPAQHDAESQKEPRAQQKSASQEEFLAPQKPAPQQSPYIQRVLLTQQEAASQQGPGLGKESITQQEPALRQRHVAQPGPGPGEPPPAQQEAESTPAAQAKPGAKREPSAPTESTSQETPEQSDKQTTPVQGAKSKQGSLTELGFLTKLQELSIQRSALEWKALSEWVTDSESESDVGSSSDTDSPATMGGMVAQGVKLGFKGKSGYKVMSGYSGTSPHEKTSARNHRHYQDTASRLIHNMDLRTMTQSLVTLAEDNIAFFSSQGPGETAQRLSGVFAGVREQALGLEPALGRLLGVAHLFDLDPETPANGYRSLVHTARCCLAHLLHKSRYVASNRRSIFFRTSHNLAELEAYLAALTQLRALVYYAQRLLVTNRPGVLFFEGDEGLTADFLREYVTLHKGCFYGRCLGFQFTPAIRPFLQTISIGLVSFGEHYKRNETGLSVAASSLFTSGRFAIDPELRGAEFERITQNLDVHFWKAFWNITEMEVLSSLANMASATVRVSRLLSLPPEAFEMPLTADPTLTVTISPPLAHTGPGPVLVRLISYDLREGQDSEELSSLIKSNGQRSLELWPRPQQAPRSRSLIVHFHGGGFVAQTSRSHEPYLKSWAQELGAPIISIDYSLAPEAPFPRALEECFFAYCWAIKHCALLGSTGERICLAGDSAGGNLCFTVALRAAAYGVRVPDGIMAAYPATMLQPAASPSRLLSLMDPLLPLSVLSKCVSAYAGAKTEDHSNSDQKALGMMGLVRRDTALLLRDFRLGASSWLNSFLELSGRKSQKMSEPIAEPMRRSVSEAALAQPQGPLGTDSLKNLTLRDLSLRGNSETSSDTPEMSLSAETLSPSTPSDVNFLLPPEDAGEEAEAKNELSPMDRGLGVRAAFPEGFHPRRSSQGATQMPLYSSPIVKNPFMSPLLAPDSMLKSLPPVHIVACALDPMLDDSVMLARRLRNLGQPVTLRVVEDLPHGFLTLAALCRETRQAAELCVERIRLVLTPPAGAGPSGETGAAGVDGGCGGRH
The data set can be described thus: Inhibition of recombinant human HSL expressed in baculovirus infected sf9 insect cells using PNPB as substrate after 5 mins by spectrophotometric analysis.

A short description of data set [5]: 1-octanol/phosphate buffered saline distribution coefficient, log D of the compound at 200 uM at pH 7.4 after 30 mins by shake flask based HPLC/LC-MS analysis. It is filed as physicochemical. A digest of the protocol: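 Shake-flask LogD: PBS and 1-octanol pre-saturated by shaking and standing overnight. Compound at 200 μM in either phase, equal volume of the other added, shaken 30 min at room temperature, centrifuged 2100 g 5 min. Both phases quantified by HPLC and LC-MS. LogD7.4 = log(octanol peak area/PBS peak area).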

Data set [6] can be described thus: Aqueous solubility of the compound in Japanese pharmacopoeia first fluid at pH 1.2 after 4 hrs by HPLC/UV analysis. The class given is physicochemical. In outline:
(§1)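 Solubility: DMSO sample solution freeze-dried. Residue stirred at 1700 rpm for 4 h in JP first fluid (pH 1.2), JP second fluid (pH 6.8) or FaSSIF. Filtered, filtrate diluted in DMSO, quantified by HPLC-UV against a per-sample calibration curve.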

Data set [7] is described as follows: Aqueous solubility of the compound in Japanese pharmacopoeia second fluid at pH 6.8 after 4 hrs by HPLC/UV analysis. The class given is physicochemical. A digest of the protocol:
as §1

Data set [8] in a line: Aqueous solubility of the compound in FaSSIF after 4 hrs by HPLC/UV analysis. The class given is physicochemical. A digest of the protocol:
as §1

Data set [9] can be described thus: Effective permeability of the compound in prisma HT buffer at 10 mM at pH 5 after 4 hrs by PAMPA. It is filed as physicochemical. To be noted: read-out: Peff. In outline: (§2)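 PAMPA: filter coated with GIT-0 lipid. 10 mM DMSO stock diluted into Prisma HT buffer to give 5 µM donor solution (0.05% DMSO) at pH 5.0 or 7.4. Acceptor sink buffer used. Incubated 4 h at 25°C. Both compartments quantified by LC-MS/MS to derive the permeability coefficient.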
Background: PAMPA measures passive passage across an artificial lipid membrane.

Data set [10] in a line: Effective permeability of the compound in prisma HT buffer at 10 mM at pH 7.4 after 4 hrs by PAMPA. It is filed as physicochemical. The conditions noted are these: read-out: Peff. In outline:
as §2

A short description of data set [11]: Cmax in rat at 3 mg/kg, po by LC-MS/MS analysis. It is filed as ADME, organism-based. Details: dose 3 mg/kg, route oral. The conditions noted are these: in vivo.
Data set [12] is described as follows: AUC (0 to 7 hrs) in rat at 3 mg/kg, po by LC-MS/MS analysis. It is filed as ADME, organism-based. Also noted: time < 7 hr, dose 3 mg/kg, route oral. The conditions noted are these: in vivo.
For data set [13], the system named is Rattus norvegicus. Description: Antilipolytic activity in Wistar rat assessed as reduction in plasma glycerol AUC (0 to 7 hrs) at 1 mg/kg, po by spectrophotometric analysis relative to control. The class given is functional. Details: scale not given: the % may be the effect or the level left. A digest of the protocol:
(§3)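 Male Wistar rats, 8 weeks, fasted overnight. Dosed orally in 0.5% (w/v) methylcellulose, with vehicle controls (n = 4) and treated groups (n = 3). Tail-vein EDTA blood taken pre-dose and at 0.5, 1, 3, 5, 7 h. Plasma glycerol read with a free glycerol kit. Reduction in glycerol AUC0–7h versus vehicle expressed relative to a reference inhibitor group; mean ± SEM.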

Data set [14] deals with Rattus norvegicus. Description: Antilipolytic activity in Wistar rat assessed as reduction in plasma glycerol AUC (0 to 7 hrs) at 10 mg/kg, po by spectrophotometric analysis. The class given is functional, organism-based. In outline:
as §3

Cholinesterase (Homo sapiens), sequence (P06276 whole entry): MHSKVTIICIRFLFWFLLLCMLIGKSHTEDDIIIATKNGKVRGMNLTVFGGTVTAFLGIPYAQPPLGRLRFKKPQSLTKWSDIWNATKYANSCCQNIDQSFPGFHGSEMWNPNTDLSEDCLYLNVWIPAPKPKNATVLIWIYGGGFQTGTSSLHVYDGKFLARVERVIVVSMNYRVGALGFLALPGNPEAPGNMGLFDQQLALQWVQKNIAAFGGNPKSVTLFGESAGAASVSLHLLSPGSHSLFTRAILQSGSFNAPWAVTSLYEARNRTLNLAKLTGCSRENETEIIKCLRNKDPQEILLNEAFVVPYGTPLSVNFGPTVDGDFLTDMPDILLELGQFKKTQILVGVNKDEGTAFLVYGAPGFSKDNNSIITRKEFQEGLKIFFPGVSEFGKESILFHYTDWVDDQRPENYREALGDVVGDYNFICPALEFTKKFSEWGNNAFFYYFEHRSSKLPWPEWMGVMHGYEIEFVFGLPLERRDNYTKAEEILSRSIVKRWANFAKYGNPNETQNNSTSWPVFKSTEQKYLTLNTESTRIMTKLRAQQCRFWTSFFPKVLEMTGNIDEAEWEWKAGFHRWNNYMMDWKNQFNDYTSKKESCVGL
Acetylcholinesterase (Homo sapiens), sequence (P22303 whole entry): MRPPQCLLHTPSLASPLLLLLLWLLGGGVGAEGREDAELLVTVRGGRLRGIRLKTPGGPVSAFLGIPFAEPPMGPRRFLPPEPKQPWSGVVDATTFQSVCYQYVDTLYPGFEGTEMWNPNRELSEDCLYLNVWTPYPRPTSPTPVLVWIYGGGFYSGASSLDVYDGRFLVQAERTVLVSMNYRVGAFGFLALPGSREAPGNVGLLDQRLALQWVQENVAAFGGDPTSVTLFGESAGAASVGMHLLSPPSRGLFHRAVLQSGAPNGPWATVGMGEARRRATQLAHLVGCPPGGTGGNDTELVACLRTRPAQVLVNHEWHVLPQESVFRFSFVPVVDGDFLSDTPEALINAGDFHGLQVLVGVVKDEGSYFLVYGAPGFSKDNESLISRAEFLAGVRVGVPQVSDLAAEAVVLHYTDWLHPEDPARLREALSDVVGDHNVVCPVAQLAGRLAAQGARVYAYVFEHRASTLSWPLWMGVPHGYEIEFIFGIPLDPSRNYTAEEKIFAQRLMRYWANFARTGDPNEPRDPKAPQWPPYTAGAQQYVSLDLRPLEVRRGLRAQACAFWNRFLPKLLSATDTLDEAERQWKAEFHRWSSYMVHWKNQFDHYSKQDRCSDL

One may read the IC50 as the concentration that inhibits the measured activity by half. One may read the inhibition as the relative decrease from the control value, in per cent. As for `O=C(Cc1ccc(Cl)cc1B(O)O)N1CCC(Oc2ccc(C(F)(F)F)cn2)CC1`, the IC50 in data set [1] was 24 nM. The inhibition is 8% in [2] and 5% in data set [3].
On the same counts, the results for `O=C(C(O)c1ccccc1B(O)O)N1CCC(Oc2ccc(C(F)(F)F)cn2)CC1` (configuration not stated) are 280 nM, -4% and 4%.
For `O=C(Cc1ccccc1B(O)O)N1CCC(COc2ccc(C(F)(F)F)cn2)CC1`, in data set [1], the IC50 was determined as 260 nM.
For `CN(C)C(=O)c1ccc(OC2CCN(C(=O)Cc3ccccc3B(O)O)CC2)nc1`, the IC50 in data set [4] is more than 5000 nM.
Regarding `OB(O)c1ccccc1CN1CCC(Oc2ccc(C(F)(F)F)cn2)CC1`, the half-maximal inhibitory concentration (IC50) in data set [1] was 1400 nM.
With `O=C(CCc1ccccc1B(O)O)N1CCC(Oc2ccc(C(F)(F)F)cn2)CC1`, in data set [1], the IC50 was found to be 1400 nM.
Still for that read-out and setting: the result for `O=C(Nc1ccccc1B(O)O)c1ccc(Oc2ccc(C(F)(F)F)cn2)cn1` reads 1100 nM.
As for `O=C(Cc1ccccc1B(O)O)N1CCC(Oc2ccc(C(F)(F)F)cn2)CC1`, the IC50 in data set [1] was found to be 80 nM. Besides, the inhibition amounted to 7% in data set [2] and 46% in [3].
On the same counts, the results for `O=C(Cc1ccccc1B(O)O)N1CCC(Oc2ccc(C(F)(F)F)nc2)CC1` are 180 nM, 6% and 62%.
The term logD denotes lipophilicity at a set pH, counting ionised and neutral species. In the case of `O=C(Nc1ccccc1B(O)O)c1ccc(Oc2ccc(C(F)(F)F)cn2)cc1`, the IC50 in [1] came to 470 nM. This molecule also displayed a log distribution coefficient (logD) at 0.5 h, 200 µM in [5] of 3.2.
A word on the solubility: it is the dissolved amount per volume that the medium holds. As to `O=C(Nc1ccc(Cl)cc1B(O)O)c1ccc(Oc2ccc(C(F)(F)F)cc2)nc1`, in data set [1], the IC50 worked out at 110 nM. Moreover, in [5], the logD at 0.5 h, 200 µM was 4.3. Further, the solubility at 4 h came to 1.8 µg/mL (≈ 4.12 µM) in data set [6], 1.5 µg/mL (≈ 3.44 µM) in data set [7] and 12 µg/mL (≈ 27.5 µM) in [8].
With `COc1ccc(CC(=O)N2CCC(Oc3ccc(C(F)(F)F)cn3)CC2)c(B(O)O)c1`, the IC50 in data set [1] was determined as 45 nM. In addition, the inhibition was 9% in data set [2] and -4% in data set [3].
For orientation: Cmax means the highest concentration seen after dosing. Broadly, the AUC(0-t) is the area under the concentration-time curve up to a stated or last time point. As for `O=C(Cc1ccc(F)cc1B(O)O)N1CCC(Oc2ccc(C(F)(F)F)cn2)CC1`, the inhibition was found to be 7% in data set [2] and 2% in data set [3]. Besides, the Papp at 4 h, 10000 µM in [9] and in data set [10] was more than 50 ×10⁻⁶ cm/s throughout. Further, the logD at 0.5 h, 200 µM in [5] turned out to be 3.7. Further, the solubility at 4 h in [6] came out at 190 µg/mL (≈ 446 µM); in data set [7] it was 84 µg/mL (≈ 197 µM); in data set [8] it was 99 µg/mL (≈ 232 µM). This molecule also yielded a Cmax in [11] of 650 ng/mL. This molecule also returned an AUC(0-t) at 7 h in data set [12] of 3180 ng·h/mL. Besides, in [13], the Activity is 22%.
Consider `O=C(Cc1ccccc1B(O)O)N1CCC(Oc2ccc(C(F)(F)F)cc2)CC1`, for which, in data set [1], the IC50 amounted to 130 nM. In addition, the inhibition stood at 9% in data set [2] and 72% in [3].
On to `O=C(Oc1ccc(Oc2ccc(C(F)(F)F)cn2)cc1)N1CCC(O)CC1`, for which the result in data set [14] was Active.
